Results taken from PMC2229406 (The Journal of General Physiology, 1998).
“And” between values parts separate entries of the source, which are not always exact repeats. Identical values can stand only once. Like-named read-outs stand apart in the source and are kept apart here.

Columns and labels:
[1] = system: sheep cardiac ryanodine receptor (RyR) channel; details: ref Tinker et al., 1996, cited from earlier work
[2] = system: sheep cardiac ryanodine receptor (RyR) channel; assay type: biochemical
Outline: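 CHAPS-solubilized RyR from sheep ventricular heavy SR (30/40% sucrose interface) was reconstituted into liposomes and fused into phosphatidylethanolamine/n-decane bilayers. Both chambers held 610 mM K+, 20 mM HEPES pH 7.4 and 10 μM contaminant Ca2+, with 100 μM EMD 41000 cis. Single channels only, at 21 ± 2°C. Ryanoid added cytosolically; steady-state runs ≥6 min at +40 mV. Pmod = modified/(modified+unmodified) time; single-site nonlinear regression; mean ± SEM.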

[3] = +40 mV, 500 nM cytosolic, 20 min recording, single exponential fit

Q: Which results are given for `CC(C)[C@@]1(O)[C@@H](O)[C@@]2(O)[C@@]3(C)C[C@]4(O)O[C@@]5([C@H](O)[C@@H](C)CC[C@]35O)[C@@]2(O)[C@]14C` [ryanodol]?
A: voltage dependence of channel modification ([1]; +60 vs −60 mV): more likely to occur and are longer lasting at a holding potential of +60 than −60 mV; amplitude of reduced conductance state, of the normal unmodified conductance [1]: ~70%

Q: Which “mean P o ± SEM in unmodified periods” value ([2]; 50 nM ryanoid, +40 mV, n = 5) does the source give for 21-amino-9α-hydroxy-ryanodine here?
A: 0.62 ± 0.15

Q: And the “mean P o ± SEM in unmodified periods” value ([2]; 100 nM ryanoid, +40 mV, n = 5)?
A: 0.71 ± 0.16

Q: What about the “mean P o ± SEM in unmodified periods” value ([2]; 300 nM ryanoid, +40 mV, n = 5) of the same molecule?
A: 0.70 ± 0.16

Q: What about the “modification of channel function, luminal addition” value ([2]; 500 nM at the luminal face, +60 or −60 mV, n = 6) of the same molecule?
A: no modification of gating or conductance

Q: And the “total valency / total voltage dependence (z on + z off)” value ([2]; 500 nM cytosolic)?
A: 1.98 and 2

Q: What about the “interaction with the channel at −60 mV” value ([2]; 500 nM cytosolic, −60 mV) of the same molecule?
A: no discernible modified-conductance events

Q: What about the “mean P o ± SEM in unmodified periods” value ([2]; 500 nM ryanoid, +40 mV, n = 5) of the same molecule?
A: 0.56 ± 0.16

Q: What about the “k on, intercept of regression line vs P o” value ([2]; 700 nM cytosolic, +40 mV) of the same molecule?
A: 0.02 ± 0.02 s⁻¹

Q: And the “k on, slope vs P o” value ([2]; 700 nM cytosolic, +40 mV, range P o = 0–1)?
A: 0.97 ± 0.05 s⁻¹

Q: What about the “mean P o ± SEM in unmodified periods” value ([2]; 700 nM ryanoid, +40 mV, n = 4) of the same molecule?
A: 0.73 ± 0.15

Q: What about the “mean P o ± SEM in unmodified periods” value ([2]; 900 nM ryanoid, +40 mV, n = 4) of the same molecule?
A: 0.73 ± 0.15

Q: And the “mean dwell time in the modified state (τmod)” value [2, 3]?
A: 4.21 s

Q: What about the “mean dwell time in the unmodified state (τunmod)” value [2, 3] of the same molecule?
A: 0.95 s

Q: And the “K d from P mod vs concentration” value ([2]; +40 mV, 50-900 nM cytosolic, single-site binding scheme, nonlinear regression)?
A: 105 nM

Q: And the “apparent rate constant for dissociation, mean value” ([2]; +40 mV, independent of concentration)?
A: 0.24 ± 0.01 s⁻¹

Q: What about the “z, voltage dependence of occurrence of the modified state” value ([2]; Boltzmann fit of P mod vs holding potential, 500 nM cytosolic) of the same molecule?
A: 2.16

Q: What about the Hill slope ([2]; P mod vs concentration, +40 mV) of the same molecule?
A: 0.99

Q: And the “slope of ln(rate constant) vs ln(concentration)” value ([2]; association, +40 mV)?
A: 0.975

Q: What about the modified conductance ([2]; cursors at center of noise, 610 mM K+, SEM, n = 14) of the same molecule?
A: 354 ± 6 pS

Q: And the “mean fractional conductance ± SEM” value ([2]; holding potential 20 mV, n = 10)?
A: 0.438 ± 0.004

Q: What about the “mean fractional conductance ± SEM” value ([2]; holding potential 40 mV, n = 10) of the same molecule?
A: 0.440 ± 0.003

Q: And the “mean fractional conductance ± SEM” value ([2]; holding potential 60 mV, n = 10)?
A: 0.462 ± 0.003

Q: And the “mean P o ± SEM in unmodified periods” value ([2]; holding potential +20 mV, 500 nM ryanoid, n = 7)?
A: 0.65 ± 0.09

Q: And the “mean P o ± SEM in unmodified periods” value ([2]; holding potential +40 mV, 500 nM ryanoid, n = 7)?
A: 0.69 ± 0.09

Q: What about the “mean P o ± SEM in unmodified periods” value ([2]; holding potential +60 mV, 500 nM ryanoid, n = 7) of the same molecule?
A: 0.45 ± 0.06

Q: What about the “mean P o ± SEM in unmodified periods” value ([2]; holding potential −20 mV, 500 nM ryanoid, n = 6) of the same molecule?
A: 0.62 ± 0.15

Q: And the “mean fractional conductance ± SEM” value ([2]; holding potential −20 mV, n = 10)?
A: 0.437 ± 0.005

Q: And the “mean P o ± SEM in unmodified periods” value ([2]; holding potential −40 mV, 500 nM ryanoid, n = 5)?
A: 0.73 ± 0.13

Q: And the “mean fractional conductance ± SEM” value ([2]; holding potential −40 mV, n = 6)?
A: 0.442 ± 0.002

Q: What about the “mean P o ± SEM in unmodified periods” value ([2]; holding potential −60 mV, 500 nM ryanoid, n = 5) of the same molecule?
A: 0.78 ± 0.17

Q: And the fractional conductance ([2]; modified conductance as proportion of unmodified conductance (813 pS))?
A: 0.44

Q: And the Kd ([2]; read-out: apparent K d derived from the rate constants, +40 mV)?
A: 111 nM

Q: What about the z off ([2]; slope of ln(K off) vs holding potential, 500 nM cytosolic) of the same molecule?
A: 0.87

Q: What about the z on ([2]; slope of ln(K on) vs holding potential, 500 nM cytosolic) of the same molecule?
A: 1.11
